Consider 16 molecules from ChEMBL document CHEMBL1133383, “Synthesis and enzyme inhibitory activities of a series of lipidic diamine and aminoalcohol derivatives on cytosolic and secretory phospholipases A2” (Bioorg Med Chem Lett, 2000).

Assay [1] concerns the target T1, Cytosolic phospholipase A2 (Mus musculus) (UniProt P47713).
T1 sequence (whole entry): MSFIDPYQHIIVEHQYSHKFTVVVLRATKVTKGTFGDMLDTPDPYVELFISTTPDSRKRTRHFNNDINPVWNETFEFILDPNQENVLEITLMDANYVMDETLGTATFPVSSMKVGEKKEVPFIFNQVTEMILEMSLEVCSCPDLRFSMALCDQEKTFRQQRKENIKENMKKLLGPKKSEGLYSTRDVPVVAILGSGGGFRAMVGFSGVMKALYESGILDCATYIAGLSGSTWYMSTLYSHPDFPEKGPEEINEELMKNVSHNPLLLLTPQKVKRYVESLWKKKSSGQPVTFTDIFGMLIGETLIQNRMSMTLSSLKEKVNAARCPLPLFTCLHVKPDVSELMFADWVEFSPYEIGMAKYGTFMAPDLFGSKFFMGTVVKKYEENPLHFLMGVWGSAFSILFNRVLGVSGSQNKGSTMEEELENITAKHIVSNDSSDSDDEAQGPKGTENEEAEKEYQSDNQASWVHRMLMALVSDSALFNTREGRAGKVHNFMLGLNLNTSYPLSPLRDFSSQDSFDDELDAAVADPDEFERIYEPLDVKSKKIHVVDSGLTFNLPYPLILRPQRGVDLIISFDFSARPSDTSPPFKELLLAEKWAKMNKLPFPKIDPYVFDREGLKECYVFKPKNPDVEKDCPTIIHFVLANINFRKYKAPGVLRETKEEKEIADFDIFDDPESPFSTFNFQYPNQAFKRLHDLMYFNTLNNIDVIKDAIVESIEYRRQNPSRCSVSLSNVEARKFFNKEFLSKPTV
Description: (§1) Effect on cytosolic Phospholipase A2 (PLA2) activity at a concentration of 100 uM. In short, it runs like this:
(§2)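 Group IV cytosolic PLA2 from the RAW 264.7 macrophage line. Percent inhibition was measured at a single test concentration and reported as mean ± SEM (n=6). IC50 was determined only for compounds reaching 50% inhibition at that concentration.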

The target in assay [2] is T2, Cytosolic phospholipase A2 (Mus musculus, UniProt P47713).
T2 sequence (P47713 whole entry): T1 sequence (whole entry)
The assay is described as §1. In short, it runs like this: as §2

Assay [3] addresses T3, Phospholipase A2, membrane associated (Homo sapiens) (UniProt P14555).
T3 sequence (whole entry): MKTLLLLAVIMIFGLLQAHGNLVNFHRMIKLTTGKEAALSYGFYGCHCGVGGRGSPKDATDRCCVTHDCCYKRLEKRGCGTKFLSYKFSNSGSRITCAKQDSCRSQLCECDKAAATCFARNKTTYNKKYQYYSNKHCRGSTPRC
The assay is described as follows: (§3) Inhibition of secretory PLA2 activity in human recombinant synovial enzyme using [3H]oleate labelled membranes at a concentration of 10 uM. In short, it runs like this: (§4)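 Secretory PLA2 activity was measured using autoclaved [3H]oleate-labelled membranes as substrate. The enzyme was either group II human recombinant synovial PLA2 or group I porcine pancreatic PLA2. Percent inhibition at a single concentration is reported as mean ± SEM (n=6), with significance marked at P<0.05 and P<0.01.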

Assay [4] deals with T4, Phospholipase A2, membrane associated (Homo sapiens, UniProt P14555).
T4 sequence (P14555 whole entry): T3 sequence (whole entry)
Described as §3. In short, it runs like this:
as §4

Assay [5] has as its target Phospholipase A2 (Homo sapiens) (UniProt P04054). The note with it: Naja naja; 10 uM.
Assay [6] has the same target. The conditions noted are these: Apis mellifera; 10 uM.

Molecules are shown by their SMILES.

Chain of Phospholipase A2 (Homo sapiens) (P04054 23-148 limits assumed): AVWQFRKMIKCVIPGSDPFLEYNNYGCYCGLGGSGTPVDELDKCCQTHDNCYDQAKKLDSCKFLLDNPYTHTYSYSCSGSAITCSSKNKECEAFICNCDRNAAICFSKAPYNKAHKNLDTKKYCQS

In turn, `CCCCCCCCCCCCCCC(CNCC(=O)OCC)NC(=O)OC(C)(C)C` (centres undefined) showed an I in assay [1] of 0%.

As for `CCCCCCCCCCCCCCC(N)CN(CC(=O)OCC)CC(=O)OCC` (centres undefined), the I in assay [1] was found to be 43.9%.

Regarding `CCCCCCCCCCCCCCC(COCc1ccccc1)N(CC)CC` (centres undefined), the I in assay [1] amounted to 1.9%.

For the molecule `CCCCCCCCCCCCCCC(COCc1ccccc1)NC(=O)CCCC(=O)O` (centres undefined), half-maximal inhibition in assay [2] (IC50) was put at 10.5 µM. Besides, the I in assay [1] was found to be 84.8%.

On to `CCCCCCCCCCCCCCC(COCc1ccccc1)NC(=O)CCC(=O)O` (centres undefined), for which, in assay [2], inhibition was half-maximal at 62.8 µM (IC50). For the same molecule, in assay [1], the I is 72%.

Regarding `CCCCCCCCCCCCCCC(COC(=O)CCCCCC)NC(=O)CCCCCC` (centres undefined), the I in assay [1] was 2.3%.

On to `CCCCCCCCCCCCCCC(N)CNC(=O)CCCC(=O)O` (centres undefined), for which the I in assay [1] was found to be 0%.

For `CCCCCCCCCCCCCCC(COCc1ccccc1)NCC` (centres undefined), the I in assay [1] was 0%.

Take `CCCCCCCCCCCCCCC(=O)NC(CCCCCCCCCCCCCC)COC(=O)CCCCCCCCCCCCCC` (centres undefined): the I in assay [1] is 5.1%.

`CCCCCCCCCCCCCCC(CO)NCC` (centres undefined): the I in assay [3] came out at 80%; in assay [5] it was 62.6%; in assay [1], 25.2%; in assay [6], 63.5%. For the same molecule, in assay [4], the IC50 (usually the concentration that inhibits the measured activity by half) is 3.7 µM.

On to `CCCCCCCCCCCCCCC(CO)NC(=O)CCCC(=O)O` (centres undefined), for which the I in assay [1] amounted to 0%.

`CCCCCCCCCCCCCCC(=O)NC(CCCCCCCCCCCCCC)COC(=O)CCCCCC` (centres undefined) gave an I in assay [1] of 0.5%.

The molecule `CCCCCCCCCCCCCCC(COCc1ccccc1)NC(=O)/C=C/C(=O)O` (centres undefined) displayed an IC50 in assay [2] of 69.5 µM. Also, the I in assay [1] was determined as 60.7%.

In the case of `CCCCCCCCCCCCCCC(N)CN(CC)CC` (centres undefined), the I in assay [3] amounted to 82.7%; in assay [5], 51.5%; in assay [1] it was 90.6%; in assay [6], 57.6%. For the same molecule, the figures for the IC50 in assay [2] and in assay [4] were 11.9 µM and 5.6 µM, respectively.

In the case of `CCCCCCCCCCCCCCCC(=O)C(F)(F)F`, the IC50 in assay [2] stood at 11.7 µM. This molecule also registered an I in assay [1] of 67.7%.

On to `CCCCCCCCCCCCCCC(CO)NCC(=O)O` (centres undefined), for which the I in assay [1] is 25%.
